Data taken from PMC3572549 (Bioorganic & medicinal chemistry, 2012).

Tests used:
[1] = system: cellular microtubules in A-10 cells; assay: Loss of cellular; assay type: cell-based, rat; conditions: for Effect on cellular microtubules (in words): concentrations as high as 10 or 40 µM
Procedure, shortened: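 Rat aortic smooth muscle A-10 cells were exposed to DMSO vehicle or test compound for 18 h, fixed in cold methanol, and stained for β-tubulin by indirect immunofluorescence. […] It is reported as mean ±SD of 3–4 independent experiments.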

mitotic spindles = assay: Formation of aberrant mitotic spindles; assay type: cell-based; conditions: data not shown
Water solubility = assay type: physicochemical
MDA-MB-435 cells = assay: Cell cycle distribution by flow cytometry; assay type: cell-based, human; conditions: 44.1 nM or 73.5 nM, 18 h
[2] = system: purified porcine brain tubulin; assay: Preliminary study of inhibition of tubulin polymerization; assay type: biochemical; conditions: porcine brain tubulin 2.5 mg/mL, absorbance at 340 nm, 37 °C
Procedure, shortened: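 Porcine brain tubulin (2.5 mg/mL) was incubated with test compound, colchicine or DMSO vehicle. Polymerization was followed turbidimetrically as absorbance at 340 nm at 37 °C.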

SMILES | Effect on cellular microtubules (in words) [1] | Effect on mitotic spindles (mitotic spindles) | other results
COc1cccc(N(C)c2nc(N)nc3[nH]c4ccccc4c23)c1 [Compound 10, N^4-(3-Methoxyphenyl)-N^4-methyl-9H-pyrimido[4,5-b]indole-2,4-diamine] | inactive | – | –
CCN(c1ccc(OC)cc1)c1nc(N)nc2[nH]c3ccccc3c12 [Compound 14, N^4-Ethyl-N^4-(4-methoxyphenyl)-9H-pyrimido[4,5-b]indole-2,4-diamine] | active | caused the formation of aberrant mitotic spindles | –
CCOc1ccc(N(C)c2nc(N)nc3[nH]c4ccccc4c23)cc1 [Compound 15, N^4-(4-Ethoxyphenyl)-N^4-methyl-9H-pyrimido[4,5-b]indole-2,4-diamine] | active | caused the formation of aberrant mitotic spindles | –
COc1cc(Nc2nc(N)nc3[nH]c4ccccc4c23)cc(OC)c1OC [Compound 12, N^4-(3,4,5-Trimethoxyphenyl)-9H-pyrimido[4,5-b]indole-2,4-diamine] | inactive | – | –
COc1ccc(Nc2nc(N)nc3[nH]c4ccccc4c23)cc1 [Compound 4, N^4-(4-Methoxyphenyl)-9H-pyrimido[4,5-b]indole-2,4-diamine] | inactive | – | –
COc1ccc(N(C)c2nc(NC(=O)C(C)(C)C)nc3[nH]c4ccccc4c23)cc1 [Compound 7, N-{4-[(4-Methoxyphenyl)(methyl)amino]-9H-pyrimido[4,5-b]indol-2-yl}-2,2-dimethylpropanamide] | inactive | – | –
Cc1ccc(N(C)c2nc(N)nc3[nH]c4ccccc4c23)cc1 [Compound 13, N^4-Methyl-N^4-(4-methylphenyl)-9H-pyrimido[4,5-b]indole-2,4-diamine] | inactive | – | –
COc1ccc(N(C)c2nc(N)nc3[nH]c4ccccc4c23)cc1.Cl [Compound 6·HCl, 4-((4-Methoxyphenyl)(methyl)amino)-9H-pyrimido[4,5-b]indol-2-aminium chloride] | – | – | Solubility in water (Water solubility): freely soluble in water
COc1ccc(N(C)c2nc(N)nc3[nH]c4ccccc4c23)cc1 [Compound 6, N^4-(4-Methoxyphenyl)-N^4-methyl-9H-pyrimido[4,5-b]indole-2,4-diamine] | active | caused the formation of aberrant mitotic spindles | Effect on interphase microtubule network (immunofluorescence) ([1]; 500 nM 6, 18 h incubation): extensive loss of the interphase microtubule network; Effect on cell cycle distribution (MDA-MB-435 cells): accumulation of cells in the G2/M phase of the cell cycle; Inhibition of tubulin assembly (initial study, in words) [2]: potent inhibitor of tubulin assembly
